High-throughput results from PubChem.
CXCR6 block: inhibitors of human CXCR6 receptor | O00574 | CHO-K1 PathHunter CXCR6 beta-arrestin, luminescence | inhibition, % at 20 µM | 360,000 compounds, 0.36% hits | AID 602244; in the data active = inhibition above about 34%, passing the limit was not always enough;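 also: antagonist mode with CXCL16 agonist at 10 nM final; 0% = 10 nM CXCL16 with DMSO and 100% = unstimulated wells without agonist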
Target sequence (O00574 whole entry, looked up): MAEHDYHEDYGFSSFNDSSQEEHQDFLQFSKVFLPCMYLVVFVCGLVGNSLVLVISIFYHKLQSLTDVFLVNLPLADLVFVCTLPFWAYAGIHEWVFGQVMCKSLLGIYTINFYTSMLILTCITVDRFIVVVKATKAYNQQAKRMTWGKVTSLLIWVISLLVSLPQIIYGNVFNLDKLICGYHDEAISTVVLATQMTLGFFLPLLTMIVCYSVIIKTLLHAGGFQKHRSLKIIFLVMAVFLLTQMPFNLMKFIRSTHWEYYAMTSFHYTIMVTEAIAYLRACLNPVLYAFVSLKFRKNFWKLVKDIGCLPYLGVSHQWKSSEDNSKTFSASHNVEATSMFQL
APJ ag: APJ receptor agonism | 330,000 compounds, 0.11% hits | CHO-K1 APJ PathHunter beta-arrestin, luminescence; 0% DMSO wells, 100% apelin | activation, % at 20 µM;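 active = activation more than six SD over the plate average, tested at 20 µM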;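 also: 0% = DMSO alone and 100% = apelin-13 at 10 nM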
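Incubation: overnight seeding, 90 min compound at 25 °C, 1 h detection; test system: PathHunter CHO-K1 APJ (AGTRL-1) beta-arrestin reporter cells; amount: 1000 cells/well; doses: one dose, 20 µM compound, 1% DMSO; measured by: beta-gal luminescence; measure: agonist-driven arrestin binding to APJ; benchmarks: negative DMSO alone, positive Apelin-13 at 10 nM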
Beta2AR agonist: agonists of human beta-2 adrenergic receptor inducing internalization; Am2.2-beta2AR cells, FAP receptor internalization, flow cytometry; response, % (concentration not given with the values); 340,000 compounds, 0.43% hits; AID 504454;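 active = response above a set limit, near 3 SD of response in nonfluorescent compounds, cut at about 42% in these data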
APJ antag: antagonists of human APJ apelin receptor; CHO-K1 APJ beta-arrestin complementation, luminescence; 330,000 compounds, 0.32% hits; P35414; inhibition, % at 20 µM; AID 2521;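 active = inhibition above about 40% at 20 µM, limit read from the data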;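 also: cells challenged with 10 nM apelin-13 agonist together with compound; plate controls were apelin-13 plus DMSO wells for no effect and DMSO wells lacking apelin-13 for full effect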
EBI2 antag: antagonists of human EBI2 receptor | P32249 | EBI2 beta-arrestin recruitment, luminescence, 7a,25-OHC stimulated | inhibition, % at 5 µM | 360,000 compounds, 0.81% hits | AID 651636; in the data active = inhibition above about 38%;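 also: enzyme fragment complementation signal reports receptor beta-arrestin coupling in cells; 0% = agonist plus DMSO wells and 100% = wells without agonist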
CCR6 antagonist: CCR6 (human) receptor antagonism; P51684; CHO-K1 CCR6 PathHunter beta-arrestin, luminescence, CCL20-stimulated; inhibition, % at 20 µM; 340,000 compounds, 0.49% hits;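 active = compounds whose inhibition of the agonist-driven luminescence signal at 20 µM reaches about 50%, limit read from the data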;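 also: cells stimulated with CCL20 at 14 nM final; plate controls were DMSO with CCL20 for no effect and DMSO without agonist for full effect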
EBI2 antag conf: confirmation of human EBI2 receptor antagonists; 2,400 compounds, 29% hits; EBI2 beta-arrestin luminescence, 7a,25-OHC antagonism; inhibition, % at 5 µM; AID 651997; shares compounds with EBI2 antag;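 active = inhibition of at least 50%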
EBI2 agonist: EBI2 agonism counter-screen. 2,400 tested, under 10 active. EBI2-expressing cells, agonist mode, luminescence, 60 min; 0% vehicle, 100% 7α,25-dihydroxycholesterol control. shares compounds with EBI2 antag. activation, % at 5 µM;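 active = activation of at least 50%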
bGal counter: beta-galactosidase inhibition counter-screen | shares compounds with EBI2 antag | purified beta-galactosidase, luminescent Galacton Star, 15 min | inhibition, % at 5 µM | 2,400 compounds, 1% hits | AID 652176;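 active = replicate-average signal at least 3 plate SD below neutral wells, shown as high inhibition, flagging enzyme-inhibiting false positives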;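 also: 0% = DMSO wells with enzyme and 100% = wells lacking enzyme; higher means stronger loss of beta-gal luminescence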
The depositor's hits bear a star; / = no result shown. A selection: hits, their analogues and other compounds. The true share with any hit is near 1.8%.

SMILES	CXCR6 block	APJ ag	Beta2AR agonist	APJ antag	EBI2 antag	CCR6 antagonist	EBI2 antag conf	EBI2 agonist	bGal counter
COc1ccc(-n2c(Cc3cccn3C)nnc2SCC(=O)Nc2cc(Cl)ccc2OC)cc1	4	-3	-14	19	58*	7	27	0	10
CCOc1ccc(NC(=S)Nc2ccc(OCC)cc2)cc1	4	-3	5	-17	80*	21	62*	0	8
CCOc1ccc(N2CC(C(=O)Nc3ccc(S(=O)(=O)NCC4CCCO4)cc3)CC2=O)cc1 (configuration not stated)	-13	0	-3	4	51*	-1	27	1	7
C=CCOc1ccc(/C=C/C(=O)N2CCCN(S(=O)(=O)c3c(C)noc3C)CC2)cc1	-6	2	-4	2	63*	-5	48	-1	-5
Cc1c(CC(=O)NCC(=O)NCC(=O)N[C@@H](Cc2ccccc2)C(=O)O)c(=O)oc2c(C)c(O)ccc12	-6	/	/	/	-10	/	/	/	/
NS(=O)(=O)c1ccc(CCNc2nn3c(-c4cccc(OC(F)(F)F)c4)cnc3s2)cc1	-17	/	/	/	-3	/	/	/	/
CCCCCCn1c(N2CCN(c3cccc(Cl)c3)CC2)nc2c1c(=O)[nH]c(=O)n2C	11	-3	20	18	36*	10	19	0	5
O=C(COc1ccccc1Cl)N1CCN(C(=O)c2ccco2)CC1	0	-2	-3	28	-6	8	/	/	/
CCOC(=O)c1ccc(Nc2cc(C)nc(-c3ccccc3)n2)cc1	-2	2	1	-13	57*	-9	49	0	14
COc1cc(-c2nnc(COc3ccc4cc(Br)ccc4c3)o2)cc(OC)c1OC	3	-1	21	15	56*	8	14	1	1
Cc1cc(C)cc(C(=O)O/N=C(\N)c2ccc(Br)cc2)c1	-8	6	12	-38	22	2	/	/	/
COc1ccc(N2CCN(C(=O)COc3ccccc3)CC2)cc1	/	0	/	6	/	7	/	/	/
CCOc1ccc(/C=N/OCC(=O)NC(c2ccccc2)c2ccccc2)cc1	4	-3	-10	-1	79*	-15	60*	1	7
CCOC(=O)CNC(=O)CSc1nc2cccnc2n1C1CCCCC1	-16	0	1	15	-4	-11	/	/	/
O=C(COc1ccc2ccccc2c1)N1CCN(C(=O)c2ccco2)CC1	-12	-3	-21	-1	73*	8	50	-1	-6
Cc1ccc2c(CC(=O)N3CCN(S(=O)(=O)c4ccc5c(c4)OCCO5)CC3)coc2c1	0	-1	0	1	50*	-3	13	-1	-10
Cc1c(Nc2nc(-c3ccc(Cl)cc3)cs2)c(=O)n(-c2ccccc2)n1C	2	-4	-16	-13	-7	1	/	/	/
O=C(C1=C[C@@H](c2ccc(Br)cc2)C[C@@H](OCc2ccc(CO)cc2)O1)N1CCN(Cc2ccc3c(c2)OCO3)CC1	4	2	0	-18	41*	6	-1	-1	-14
O=C(c1c(F)c(F)c(F)c(F)c1F)N1CCN(Cc2ccc3c(c2)OCO3)CC1	-10	-4	-4	6	-10	-2	/	/	/
CSc1ccc(C2=CC(=O)C[C@H](c3ccc(Cl)cc3)C2)cc1	6	-4	-9	3	67*	17	52*	2	5
Brc1ccc(/C=N/Nc2nc3ccccc3o2)cc1	6	-1	-13	8	15	6	/	/	/
Cc1c(C(=O)Oc2cccc3ccccc23)cnn1-c1ccccc1	-1	-2	-4	-6	31*	4	4	0	2
O=C(Nc1cccc(Cl)c1)N1CCN(C2c3ccccc3-c3ccccc32)CC1	6	2	0	-14	22	-8	/	/	/
